{"source": "paper PMC6635418", "about": "(Current Drug Delivery, 2019)", "key": {"[1]": {"conditions": "cited from earlier work"}, "[2]": {"assay": "Pharmacokinetics of oral topotecan with or without chrysin formulations in rats", "type": "in vivo", "procedure,_shortened": "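Male Sprague-Dawley rats (250-290 g), fasted 12 h, n=3 per group. Oral BCRP substrate (10 mg/kg in saline) given alone or with test compound, free or as solid dispersion (100 mg/kg equivalent in 0.5% methylcellulose/5% PEG). Femoral arterial plasma analysed by HPLC-fluorescence (ex 350/em 527 nm), 10-1000 ng/mL. Noncompartmental: trapezoidal AUC, observed Cmax/Tmax. ANOVA with Dunnett's test.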"}, "[3]": {"test_system": "breast cancer resistance protein (BCRP)", "conditions": "read-out: IC50 against mitoxantrone efflux; BCRP inhibition; cited from earlier work"}, "[4]": {"assay": "Solubility study in distilled water", "type": "physicochemical", "procedure,_shortened": "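Each formulation, equivalent to 1 mg test compound, stirred in 1 mL distilled water at 600 rpm for 24 h at room temperature. Centrifuged at 13,000 rpm for 10 min and filtered through 0.45 µm. Filtrate diluted in ethanol and quantified by C18 HPLC-UV at 267 nm against a 0.5-20 µg/mL calibration. n=3, mean±SD.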"}, "[5]": {"conditions": "male, Sprague-Dawley, rat, plasma, po, 10 mg/kg"}}, "data": [{"smiles": "CCCCCCCCCCCCOCCOCCOCCOCCO", "note": "[Brij®L4, polyoxyethylene (4) lauryl ether]", "values": [{"measurement": "critical micelle concentration (CMC)", "setting": "[1]", "result": "0.00097 %, w/v"}]}, {"smiles": "CC[C@@]1(O)C(=O)OCc2c1cc1n(c2=O)Cc2cc3c(CN(C)C)c(O)ccc3nc2-1", "note": "[Control (Topotecan Only), topotecan]", "values": [{"measurement": "AUC", "setting": "[2]; [5]", "result": "0.578 ± 0.0372", "unit": "µg·h/mL"}, {"measurement": "Cmax", "setting": "[2]; [5]", "result": "0.109 ± 0.0445", "unit": "µg/mL"}, {"measurement": "Tmax", "setting": "[2]; [5]", "result": "1.3 ± 0.66", "unit": "h"}]}, {"smiles": "O=c1cc(-c2ccccc2)oc2cc(O)cc(O)c12", "note": "[chrysin (untreated drug), 5,7-dihydroxyflavone]", "values": [{"measurement": "IC50", "setting": "[3]", "result": "0.39 ± 0.13", "unit": "µM"}, {"measurement": "effect on oral exposure of topotecan", "setting": "[2]; rats, oral, versus topotecan only", "result": "no effect"}, {"measurement": "solubility at 24 h", "setting": "[4]", "result": "3.04 ± 0.19", "unit": "µg/mL"}]}]}
